Shown are actives, neighbours in structure and some others; about 1.5% of the full set was active somewhere.
EBI2 antag: EBI2 receptor antagonists, beta-arrestin recruitment, primary screen, cell-based, luminescence, 7a,25-OHC stimulation, uHTS; inhibition, % at 5 µM; AID 651636, 2012; G-protein coupled receptor 183 (Homo sapiens), P32249; 7a,25-OHC stimulated; 360,000 compounds, 0.81% hits; in the data active means inhibition above about 38%;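 further: enzyme fragment complementation signal reports receptor beta-arrestin coupling in cells; 0% = agonist plus DMSO wells and 100% = wells without agonist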
Target sequence (P32249 whole entry, looked up, the tested form may be a part): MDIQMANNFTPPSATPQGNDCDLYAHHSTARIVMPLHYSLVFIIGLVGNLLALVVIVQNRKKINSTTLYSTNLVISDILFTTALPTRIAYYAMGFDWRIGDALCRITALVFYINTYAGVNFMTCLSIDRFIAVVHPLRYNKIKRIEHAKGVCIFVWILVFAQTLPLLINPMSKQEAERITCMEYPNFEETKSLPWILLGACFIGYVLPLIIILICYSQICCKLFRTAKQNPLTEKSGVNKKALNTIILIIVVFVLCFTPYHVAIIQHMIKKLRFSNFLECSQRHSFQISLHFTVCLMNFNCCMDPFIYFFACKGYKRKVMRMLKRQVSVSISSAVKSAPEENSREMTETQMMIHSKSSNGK
APJ antag: antagonists of human apelin receptor APJ, primary screen, CHO-K1 cells, beta-arrestin complementation, luminescence | AID 2521, 2010 | 330,000 compounds, 0.32% hits | inhibition, % at 20 µM | P35414;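 active means inhibition above about 40% at 20 µM, limit read from the data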;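 further: cells challenged with 10 nM apelin-13 agonist together with compound; plate controls were apelin-13 plus DMSO wells for no effect and DMSO wells lacking apelin-13 for full effect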
CCR6 antag: CCR6 receptor antagonists, primary screen, cell-based, CHO-K1, luminescence, beta-arrestin, uHTS; AID 493098, 2011; CHO-K1 CCR6 PathHunter beta-arrestin, CCL20-stimulated; C-C chemokine receptor type 6 (Homo sapiens), P51684; inhibition, % at 20 µM; 340,000 compounds, 0.49% hits;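 active means compounds whose inhibition of the agonist-driven luminescence signal at 20 µM reaches about 50%, limit read from the data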;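 further: cells stimulated with CCL20 at 14 nM final; plate controls were DMSO with CCL20 for no effect and DMSO without agonist for full effect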
APJ ag: agonists of human apelin receptor APJ, primary screen, CHO-K1 cells, PathHunter beta-arrestin, luminescence; activation, % at 20 µM; P35414; 0% DMSO wells, 100% apelin; 330,000 compounds, 0.11% hits;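 active means activation more than six SD over the plate average, tested at 20 µM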;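 further: 0% = DMSO alone and 100% = apelin-13 at 10 nM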
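Material: engineered CHO-K1 APJ arrestin reporter cells; amount: 1000 CHO-K1 reporter cells seeded per well; incubation: compound stimulation 90 min at 25 °C, detection 60 min; signal: luminescent beta-gal fragment complementation, chemiluminescent substrate; read-out basis: APJ agonist activity; controls: DMSO-only wells as negative, 10 nM Apelin-13 as positive control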
CXCR6 inh: CXCR6 receptor inhibitors, primary screen, cell-based, beta-arrestin, luminescence, CHO-K1 PathHunter, 1536-well | C-X-C chemokine receptor type 6 (Homo sapiens), O00574 | inhibition, % at 20 µM | 360,000 compounds, 0.36% hits; in the data active means inhibition above about 34%, passing the limit was not always enough;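 further: antagonist mode with CXCL16 agonist at 10 nM final; 0% = 10 nM CXCL16 with DMSO and 100% = unstimulated wells without agonist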
Target sequence (O00574 whole entry, looked up): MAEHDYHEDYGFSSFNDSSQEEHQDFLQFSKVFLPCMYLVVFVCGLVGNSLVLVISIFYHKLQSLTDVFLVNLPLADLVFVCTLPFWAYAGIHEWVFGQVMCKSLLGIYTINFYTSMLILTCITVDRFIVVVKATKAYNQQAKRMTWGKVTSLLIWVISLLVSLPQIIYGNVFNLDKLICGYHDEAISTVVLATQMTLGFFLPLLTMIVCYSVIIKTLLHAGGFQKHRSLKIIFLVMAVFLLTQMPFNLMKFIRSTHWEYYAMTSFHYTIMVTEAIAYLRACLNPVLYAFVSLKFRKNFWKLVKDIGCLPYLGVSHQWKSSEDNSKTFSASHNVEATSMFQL
Starred values were filed as active, the others as inactive; x = no result shown.

SMILES | EBI2 antag | APJ antag | CCR6 antag | APJ ag | CXCR6 inh
C=CC1CN2CCC1CC2C(O)c1ccnc2ccc(OC)cc12 (stereo not given) | 15.4 | x | -2.9 | x | -3.2
Cc1nc2ccccn2c1C(=O)/C=C/c1cccc([N+](=O)[O-])c1 | 41.6* | 24.1 | 7.0 | -0.3 | 2.6
CCC(=O)Nc1ccccc1C(=O)N1CCOCC1 | -8.8 | 5.1 | 0.1 | -4.0 | -4.1
Oc1c(C(c2ccccn2)N2CCCCC2)cc(Cl)c2cccnc12 (stereo not given) | 19.7 | 36.9 | 63.2* | -8.4 | 26.1
N#C/C(C(=O)Nc1ccc(Cl)cc1)=C(/S)Nc1ccccc1 | 56.7* | 0.5 | 8.5 | 1.8 | 0.8
CC(=O)OC[C@]12CC[C@H]3[C@@](C)(CC[C@H]4C(C)(C)CCC[C@]34C)[C@@H]1C[C@H](C1=CC(=O)O[C@@H]1OC(C)=O)O2 | x | 0.2 | x | 11.2* | x
Cc1c(Cl)cccc1NC(=O)CN1CCC(C(O)(c2ccccc2)c2ccccc2)CC1 | 38.5* | -15.0 | -26.2 | -4.8 | 6.3
C=C(C)C(O)Cc1c(OC)ccc(C(=O)/C=C/c2ccc(O)cc2)c1O (stereo not given) | 16.8 | -10.4 | 29.1 | -1.5 | 4.9
Cc1c(N=C2C=CC(=O)c3ccccc32)c(=O)n(-c2ccccc2)n1C | 28.0 | x | 75.1* | x | 31.5
Cc1ccc(Cl)cc1NC1=C/C(=N\S(=O)(=O)c2cccs2)c2ccccc2C1=O | 6.1 | 38.7 | 58.5* | -0.9 | 30.6
CCOc1ccc(C(=O)OCC(=O)N2CCCC2)cc1 | 2.4 | 7.3 | 12.7 | -2.8 | 1.0
C[C@@H]1CN([C@H](C)CO)S(=O)(=O)c2ccc(C#CC3CCCC3)cc2O[C@H]1CN(C)C(=O)Cc1ccccc1 | -30.0 | x | x | x | 9.8
COc1cc[n+]([O-])cc1[N+](=O)[O-] | 1.8 | x | -2.9 | x | -5.5
O=C(c1cccnc1)N1CCN(C/C=C/c2ccccc2)CC1 | 6.3 | 4.8 | -2.6 | -1.7 | -9.0
Cn1c(=O)[nH]c(=O)c2c1nc(SCC(=O)O)n2Cc1ccccc1 | -5.3 | 14.3 | -0.1 | -1.2 | -10.0
COCC(=O)N1CCC(c2nc3ccccc3[nH]2)CC1 | -8.5 | x | x | x | 3.4
COC(=O)/C=C1\OCc2c(F)cccc21 | -0.5 | x | x | x | x
O=C1N=c2ccccc2=C1c1sc(NS(=O)(=O)Cc2ccccc2)nc1O | 9.1 | 12.8 | 76.4* | -5.8 | 10.2
CN(N=Nc1ccc([N+](=O)[O-])cc1)c1ccccc1 | 1.8 | 16.5 | 10.8 | -1.7 | -6.7
Cc1cc(C)c(S(=O)(=O)/N=C2\C=C(NS(=O)(=O)c3ccccc3)C(=O)c3ccccc32)c(C)c1 | 9.0 | 29.1 | 37.7 | -5.0 | 31.1
CCOC(=O)/C(=C/c1ccc(OC(F)F)cc1)C1=Nn2c(nnc2-c2ccc(Cl)cc2)SC1 | 47.5* | x | 35.6 | x | 15.5
N=c1c(C(=O)NCc2ccc(F)cc2)cc2c(=O)n3ccccc3nc2n1Cc1ccco1 | 1.6 | 49.0* | 32.8 | -5.7 | 22.6
CN(C)c1ccc(/C=C2/C[N+](C)(C)C/C(=C/c3ccc(N(C)C)cc3)C2=O)cc1 | -17.1 | x | 62.4* | x | 48.9*
O=C(Cn1c(N2CCN(c3ccccc3)CC2)nc2ccccc21)c1ccccc1 | 10.4 | 23.3 | 50.3* | -1.5 | 25.5
O=C(Nc1ccccc1)C1=C(c2ccccc2)S(=O)(=O)CCS1(=O)=O | 31.0 | x | 51.5* | x | 38.2
SMILES | EBI2 antag | APJ antag | CCR6 antag | APJ ag | CXCR6 inh
Cc1cc(C)nc(N/N=C/c2cc(Br)ccc2O)n1 | 0.9 | 3.2 | 44.0 | -2.9 | 44.5*
CCC(=O)Nc1c(C#N)c2nc3ccccc3nc2n1C1CCCCC1 | 1.9 | 10.1 | 9.7 | -4.0 | 1.7
Cc1cccc(C)c1-n1nnnc1-c1nc2cc3ccccc3cc2[nH]c1=O | 4.0 | x | x | x | -3.6
COc1cc(/C=C2\SC(=O)N(Cc3ccc(Cl)cc3)C2=O)cc([N+](=O)[O-])c1O | 13.3 | x | 55.8* | x | 37.7
CCc1ccc(OCc2nnc(SCC(=O)NC3CCCCC3)o2)cc1 | 10.9 | -3.8 | 14.4 | -0.7 | 9.1
COc1cc(/C=C2/C(=O)c3cccc([N+](=O)[O-])c3C2=O)c(Br)cc1O | 22.6 | x | 97.3* | x | 86.4*
CCN(CC)CCC(=O)N1C/C(=C/c2ccccc2)C(=O)/C(=C\c2ccccc2)C1 | 52.2* | x | 65.5* | x | 62.4*
Cc1ccc(C)c(C(O)c2ncc(-c3ccccc3Cl)[nH]2)c1 (stereo not given) | -5.0 | x | x | x | -1.9
COc1ccc(C)cc1N=Nc1ccc(O)c2ncccc12 | 9.0 | x | 49.5 | x | 31.8
O=C(O)c1cc(O)c2c(c1)[C@@H]([C@H]1c3cc(C(=O)O)cc(O)c3C(=O)c3c(O[C@@H]4O[C@H](CO)[C@@H](O)[C@H](O)[C@H]4O)cccc31)c1cccc(OC3O[C@H](CO)[C@@H](O)[C@H](O)[C@H]3O)c1C2=O (stereo not given in full) | -15.1 | 21.9 | 79.1* | 4.2 | -9.9
Cc1cc(=O)n2nc(N3CCC(C(=O)NCc4ccco4)CC3)sc2n1 | 3.4 | 8.7 | 4.9 | -0.3 | -2.4
Cc1cc(C)c2c(=O)n3c(nc2c1)C(Cc1ccccc1)NC(=O)c1cccnc1-3 (stereo not given) | 19.6 | x | x | x | 1.9
CCCCCCNC(=O)c1cn(CC)c2cc(N3CCN(C)CC3)c(F)cc2c1=O | 45.0* | -20.7 | 0.5 | -1.9 | 1.6
COc1cc(NC(=S)Nc2cccc(Cl)c2Cl)c(OC)cc1Cl | 1.3 | 3.7 | 16.1 | -5.0 | 2.2
O=[N+]([O-])c1ccc2nc(NN=Cc3ccc(O)cc3)sc2c1 | 36.7 | x | 78.0* | x | 55.4*
C[C@@H](NC(=O)c1ncn(Cc2ccccc2)c1C(=O)N[C@H](C)c1ccccc1)c1ccccc1 | 47.6* | -4.9 | 22.7 | -4.8 | 0.5
COc1cc(/C=C2\SC(=O)N(Cc3ccc(F)cc3)C2=O)cc([N+](=O)[O-])c1O | 19.0 | 26.7 | 50.2* | -8.7 | 30.4
COc1ccc(-c2ccc(C(=O)Nc3ccc(NC(C)=O)cc3)c3occc23)c(C)c1 | -40.4 | x | x | x | -3.3
O=C1c2ccccc2-c2onc3ccc(Oc4ccccc4)c1c23 | -17.4 | -6.1 | 42.1 | 16.4 | 40.7*

High-throughput results as filed in PubChem.
